Experimental data published in ChEMBL document CHEMBL4261570, “Design, Synthesis and Preliminary Antimicrobial Evaluation of N-Alkyl Chain Tethered C-5 Functionalized Bis-Isatins” (Medchemcomm, 2017).
Calls of active or inactive are those of the source. The calls are words filed in the database; no cut-off is given here.

Experiments:
Trichomonas vaginalis = assay: Antiparasitic activity against Trichomonas vaginalis assessed as parasite growth inhibition at 50 uM after 24 hrs by hemacytometer relative to control; type: functional; conditions: read-out: GI
In short: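 G3 strain cultured in TYM Diamond's medium in 15 mL tubes, with compound in DMSO. Controls were untreated and 0.1% DMSO. After 24 h, cells were counted by hemacytometer and normalized to the DMSO controls. Screening was at 50 μM. IC50 came from titrations of 5–40 μM with variable-slope regression, 4 independent trials on different days, and was then re-confirmed.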

Giardia intestinalis [1] = assay: Antiparasitic activity against Giardia lamblia WB trophozoites assessed as parasite growth inhibition at 50 uM after 48 hrs by ATP bioluminescence-based CellTiter-Glo luminescent cell viability assay relative to control; type: functional; conditions: Giardia duodenalis; for inhibition of growth at 50 µM: read-out: GI
In short: (§1)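 Trophozoites kept axenically in TYI-S-33 with penicillin and streptomycin. Each well held 5000 trophozoites and was incubated 48 h at 37 °C under anaerobic conditions in a GasPak pouch. Read-out was CellTiter-Glo ATP luminescence. Controls were 0.5% DMSO vehicle and 30 μM metronidazole. Primary screen at 50 μM in duplicate; hits were those above 50% inhibition. EC50 came from triplicate 8-point series (0.39–50 μM) and dose-response curves.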

Entamoeba histolytica = assay: Antiparasitic activity against Entamoeba histolytica HM-1:IMSS trophozoites assessed as parasite growth inhibition at 50 uM after 48 hrs by ATP bioluminescence-based CellTiter-Glo luminescent cell viability assay relative to control; type: functional; conditions: for inhibition of growth at 50 µM: read-out: GI; in short: as §1
[2] = test system: Lacticaseibacillus rhamnosus; assay: Toxicity in Lactobacillus rhamnosus ATCC 53103 at 100 uM measured after overnight incubation by disc diffusion method; type: organism-based, GG; conditions: in vivo
In short: (§2)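 Grown in Lactobacilli MRS at 37 °C under anaerobic conditions. Blank 6 mm discs were soaked 20 min at room temperature in a 100 μM working dilution in medium. Discs were placed on streaked agar alongside DMSO vehicle and antibiotic discs (levofloxacin, gentamicin), incubated overnight at 37 °C, and zones of inhibition measured in mm.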

[3] = test system: Limosilactobacillus reuteri; assay: Toxicity in Lactobacillus reuteri ATCC 23272 at 100 uM measured after overnight incubation by disc diffusion method; type: organism-based; conditions: in vivo; in short: as §2
[4] = test system: Lactobacillus acidophilus; assay: Toxicity in Lactobacillus acidophilus ATCC 43560 at 100 uM measured after overnight incubation by disc diffusion method; type: organism-based; conditions: in vivo; in short: as §2
Escherichia coli = assay: Toxicity in Escherichia coli K-12 MG1655 at 100 uM measured after overnight incubation by disc diffusion method; type: organism-based, K-12 substr. MG1655; conditions: in vivo
In short: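 Grown in Luria broth at 37 °C under aerobic conditions. Blank 6 mm discs were soaked 20 min at room temperature in a 100 μM working dilution in medium. Discs were placed on streaked agar alongside DMSO vehicle and antibiotic discs (levofloxacin, gentamicin), incubated overnight at 37 °C, and inhibition zones measured in mm.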

Aspergillus parasiticus [5] = assay: Antifungal activity against Aspergillus parasiticus NRRL5862 assessed as fungal growth at 500 uM after 24 hrs by microtiter plate liquid bioassay (reference value: 100%); type: functional
In short: (§3)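 A. parasiticus grown at 35 °C on PDA. Liquid assay in RPMI 1640, 3 × 104 to 5 × 10^4 CFU per mL, triplicate wells, 35 °C. Compounds in DMSO (<2% in media). No-treatment wells carry matched DMSO. Wells scored visually 0–4 versus the no-treatment control: 0 clear, 1 25%, 2 50%, 3 75%, 4 no reduction. Scoring follows CLSI M38-A.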

Aspergillus parasiticus [6] = assay: Antifungal activity against Aspergillus parasiticus NRRL5862 assessed as fungal growth at 500 uM after 48 hrs by microtiter plate liquid bioassay (reference value: 100%); type: functional; in short: as §3
Saccharomyces cerevisiae [7] = assay: Antifungal activity against Saccharomyces cerevisiae BY4741 assessed as fungal growth at 500 uM after 24 hrs by microtiter plate liquid bioassay (reference value: 100%); type: functional
Saccharomyces cerevisiae [8] = assay: Antifungal activity against Saccharomyces cerevisiae BY4741 assessed as fungal growth at 500 uM after 48 hrs by microtiter plate liquid bioassay (reference value: 100%); type: functional
Naegleria fowleri = assay: Antiparasitic activity against Naegleria fowleri KUL trophozoites assessed as parasite growth inhibition after 48 hrs by ATP bioluminescence-based CellTiter-Glo luminescent cell viability assay; type: functional, organism-based
In short: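 Strain KUL trophozoites cultured axenically in Nelson's medium with 10% FBS at 37 °C. Each well held 10 000 trophozoites, incubated under aerobic conditions without the anaerobe pouch. Read-out was CellTiter-Glo luminescence. Positive control was 50 μM amphotericin B. Hits were serially diluted in triplicate, 8 points from 0.39 to 50 μM, and EC50 was taken from dose-response curves.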

Giardia intestinalis [9] = assay: Antiparasitic activity against Giardia lamblia WB trophozoites assessed as parasite growth inhibition after 48 hrs by ATP bioluminescence-based CellTiter-Glo luminescent cell viability assay; type: functional, organism-based; conditions: Giardia duodenalis; in short: as §1

SMILES | inhibition of growth at 50 µM (Trichomonas vaginalis) [%] | inhibition of growth at 50 µM (Giardia intestinalis [1]) [%] | growth inhibition (GI) (Entamoeba histolytica) | Activity [2] | Activity [3] | Activity [4] | Activity (Escherichia coli) | Activity (Aspergillus parasiticus [5]) | Activity (Aspergillus parasiticus [6]) [%] | Activity (Saccharomyces cerevisiae [7]) [%] | Activity (Saccharomyces cerevisiae [8]) [%] | IC50 (Naegleria fowleri) [µM] | growth inhibition (GI) (Giardia intestinalis [1]) | inhibition of growth at 50 µM (Entamoeba histolytica) [%] | IC50 (Giardia intestinalis [9]) [µM]
O=C1C(=O)N(CCCCCCCCN2C(=O)C(=O)c3cc(Br)ccc32)c2ccccc21 | 96.8 | 51.1 | inactive | Non-Toxic | Non-Toxic | Non-Toxic | Non-Toxic |  |  |  |  |  |  |  | 
CCCCCCCCOC(=O)c1cc(O)c(O)c(O)c1 [OCTYL_GALLATE] |  |  |  |  |  |  |  | 0% | 0 | 0 | 0 |  |  |  | 
O=C1C(=O)N(CCCCN2C(=O)C(=O)c3cc(F)ccc32)c2ccccc21 | 100 | 1.2 | inactive | Non-Toxic | Non-Toxic | Non-Toxic | Non-Toxic |  |  |  |  |  |  |  | 
O=C1C(=O)N(CCCCCCN2C(=O)C(=O)c3cc(F)ccc32)c2ccccc21 | 100 | 30.9 | inactive | Non-Toxic | Non-Toxic | Non-Toxic | Non-Toxic |  |  |  |  |  |  |  | 
C[C@@H]1[C@H](O)[C@@H](C)/C=C/C=C/C=C/C=C/C=C/C=C/C=C/[C@H](O[C@@H]2O[C@H](C)[C@@H](O)[C@H](N)[C@@H]2O)C[C@@H]2O[C@](O)(C[C@@H](O)C[C@@H](O)[C@H](O)CC[C@@H](O)C[C@@H](O)CC(=O)O[C@H]1C)C[C@H](O)[C@H]2C(=O)O [AMPHOTERICIN B] |  |  |  |  |  |  |  |  |  |  |  | 0.2 |  |  | 
O=C1C(=O)N(CCCN2C(=O)C(=O)c3ccccc32)c2ccccc21 | 96.8 | 7.84 | inactive | Non-Toxic | Non-Toxic | Non-Toxic | Non-Toxic |  |  |  |  |  |  |  | 
O=C1C(=O)N(CCN2C(=O)C(=O)c3cc(Br)ccc32)c2ccccc21 | 100 |  | inactive | Non-Toxic | Non-Toxic | Non-Toxic | Non-Toxic |  |  |  |  |  | inactive |  | 
O=C1C(=O)N(CCCCCN2C(=O)C(=O)c3ccccc32)c2ccccc21 | 90.9 | 94.3 |  | Non-Toxic | Non-Toxic | Non-Toxic | Non-Toxic |  |  |  |  |  |  | 100 | 26
O=C1C(=O)N(CCCBr)c2ccccc21 | 59.9 | 22.9 |  | Non-Toxic | Non-Toxic | Non-Toxic | Non-Toxic | 75 - 100% | 100 | 50 | 75 |  |  | 1.32 | 
O=C1C(=O)N(CCCCN2C(=O)C(=O)c3ccccc32)c2ccccc21 | 61.3 | 11.6 | inactive | Non-Toxic | Non-Toxic | Non-Toxic | Non-Toxic |  |  |  |  |  |  |  | 
O=C1C(=O)N(CCCCCCN2C(=O)C(=O)c3cc(Br)ccc32)c2ccccc21 | 100 | 43.2 | inactive | Non-Toxic | Non-Toxic | Non-Toxic | Non-Toxic |  |  |  |  |  |  |  | 
O=C1C(=O)N(CCCCCCN2C(=O)C(=O)c3ccccc32)c2ccccc21 | 45.5 | 9.68 | inactive | Non-Toxic | Non-Toxic | Non-Toxic | Non-Toxic |  |  |  |  |  |  |  | 
O=C1C(=O)N(CCCCCCCCN2C(=O)C(=O)c3cc(F)ccc32)c2ccccc21 | 100 |  |  | Non-Toxic | Non-Toxic | Non-Toxic | Non-Toxic |  |  |  |  |  | inactive | 13.8 | 
O=C1C(=O)N(CCCCCN2C(=O)C(=O)c3cc(Br)ccc32)c2ccccc21 | 100 |  | inactive | Non-Toxic | Non-Toxic | Non-Toxic | Non-Toxic | 100% | 100 | 50 | 100 |  | inactive |  | 
O=C1C(=O)N(CCCCCCCCN2C(=O)C(=O)c3ccccc32)c2ccccc21 | 30.3 | 80.7 |  | Non-Toxic | Non-Toxic | Non-Toxic | Non-Toxic |  |  |  |  |  |  | 100 | 38
O=C1C(=O)N(CCCCCCCCN2C(=O)C(=O)c3cc(Cl)ccc32)c2ccccc21 | 75.8 | 8.56 | inactive | Non-Toxic | Non-Toxic | Non-Toxic | Non-Toxic |  |  |  |  |  |  |  | 
O=C1C(=O)N(CCCCCCN2C(=O)C(=O)c3cc(Cl)ccc32)c2ccccc21 | 93.9 | 94.5 | inactive | Non-Toxic | Non-Toxic | Non-Toxic | Non-Toxic |  |  |  |  |  |  |  | 31.5
O=C1C(=O)N(CCCN2C(=O)C(=O)c3cc(Cl)ccc32)c2ccccc21 | 100 |  | inactive | Non-Toxic | Non-Toxic | Non-Toxic | Non-Toxic |  |  |  |  |  | inactive |  | 
O=C1C(=O)N(CCN2C(=O)C(=O)c3cc(F)ccc32)c2ccccc21 | 45.5 | 8.15 | inactive | Non-Toxic | Non-Toxic | Non-Toxic | Non-Toxic |  |  |  |  |  |  |  | 
O=C1C(=O)N(CCCCN2C(=O)C(=O)c3cc(Cl)ccc32)c2ccccc21 | 100 |  | inactive | Non-Toxic | Non-Toxic | Non-Toxic | Non-Toxic | 100% | 100 | 25 | 75 |  | inactive |  | 
O=C1C(=O)N(CCN2C(=O)C(=O)c3ccccc32)c2ccccc21 | 96.8 | 6.75 | inactive | Non-Toxic | Non-Toxic | Non-Toxic | Non-Toxic |  |  |  |  |  |  |  | 
CCCCCCCCCCCCCCCCOP(=O)([O-])OCC[N+](C)(C)C [MILTEFOSINE] |  |  |  |  |  |  |  |  |  |  |  | 54.5 |  |  | 
